Measured values: article PMC9064899 (The FEBS journal, 2021)
Substitutions are numbered along the chain they refer to. Where “and” joins values, the source holds several entries; their conditions need not be identical. Equal values may be shown once.

How the values were obtained:
UBIAD1 G177E = target: T1, UBIAD1 G177E (Homo sapiens, UniProt Q9Y5Z9, G177E); assay: Cell-based UBIAD1 functional assay
T1 sequence (Q9Y5Z9 1-338 G177E): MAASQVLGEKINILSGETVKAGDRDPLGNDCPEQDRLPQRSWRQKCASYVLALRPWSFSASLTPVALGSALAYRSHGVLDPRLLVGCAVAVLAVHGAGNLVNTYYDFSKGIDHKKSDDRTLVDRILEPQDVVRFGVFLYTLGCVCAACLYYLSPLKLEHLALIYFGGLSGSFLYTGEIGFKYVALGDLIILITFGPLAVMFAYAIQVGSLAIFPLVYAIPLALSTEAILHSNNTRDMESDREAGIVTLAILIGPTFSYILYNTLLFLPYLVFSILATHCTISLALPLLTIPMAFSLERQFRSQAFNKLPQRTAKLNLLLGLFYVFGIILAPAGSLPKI
Procedure, shortened: (§1)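 Wild-type or mutant human UBIAD1 in pCI-neo was transiently transfected into Ubiad1-knockout FIXgla-PC/HEK293 cells (DMEM/F12, 10% FBS). […] After 24 h, carboxylated FIXgla-PC in the medium was measured by ELISA. Activity was normalized to wild type (100%), and EC50 came from a curve fit. Mean ± SD, n=3 independent experiments.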

UBIAD1 D236A = target: T2, UBIAD1 D236A (Homo sapiens, UniProt Q9Y5Z9, D236A); assay: Cell-based UBIAD1 functional assay
T2 sequence (Q9Y5Z9 1-338 D236A): T1 sequence (Q9Y5Z9 1-338 G177E) with E177G, D236A
Procedure, shortened: as §1

UBIAD1 L67Q = target: T3, UBIAD1 L67Q (Homo sapiens, UniProt Q9Y5Z9, L67Q); assay: Cell-based UBIAD1 functional assay
T3 sequence (Q9Y5Z9 1-338 L67Q): T1 sequence (Q9Y5Z9 1-338 G177E) with L67Q, E177G
Procedure, shortened: as §1

[1] = system: UBIAD1-deficient FIXgla-PC/HEK293 reporter cells; assay: VKD carboxylation of FIXgla-PC supported by K vitamins in UBIAD1-knockout cells; assay type: cell-based, human; details: UBIAD1-deficient (knockout) FIXgla-PC/HEK293 cells
Procedure, shortened: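 Ubiad1-knockout FIXgla-PC/HEK293 reporter cells were cultured for 24 h with increasing concentrations of vitamin K1, MK-4, vitamin K3, or menaquinones with 1–4 or 7 isoprene units. K vitamin stocks were made in polyethoxylated castor oil. Carboxylated FIXgla-PC was determined by ELISA, and half-maximal stimulation concentration (EC50) came from curve fitting. Mean ± SD.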

wild-type UBIAD1 = target: T4, wild-type UBIAD1 (Homo sapiens, UniProt Q9Y5Z9); assay: Cell-based UBIAD1 functional assay
T4 sequence (Q9Y5Z9 1-338): T1 sequence (Q9Y5Z9 1-338 G177E) with E177G
Procedure, shortened: as §1

UBIAD1 G186R = target: T5, UBIAD1 G186R (Homo sapiens, UniProt Q9Y5Z9, G186R); assay: Cell-based UBIAD1 functional assay
T5 sequence (Q9Y5Z9 1-338 G186R): T1 sequence (Q9Y5Z9 1-338 G177E) with E177G, G186R
Procedure, shortened: as §1

UBIAD1 D240A = target: T6, UBIAD1 D240A (Homo sapiens, UniProt Q9Y5Z9, D240A); assay: Cell-based UBIAD1 functional assay
T6 sequence (Q9Y5Z9 1-338 D240A): T1 sequence (Q9Y5Z9 1-338 G177E) with E177G, D240A
Procedure, shortened: as §1

CC1=CC(=O)c2ccccc2C1=O [vitamin K3, menadione]
EC50 (UBIAD1 G177E): 3.7 ± 0.5 nM
Vitamin K-dependent carboxylation Activity ± SD (UBIAD1 G177E; G177E, 1 μM vitamin K3): 117.1 ± 4.5%
EC50 (UBIAD1 D236A): 90 ± 17.6 nM
Vitamin K-dependent carboxylation Activity ± SD (UBIAD1 D236A; D236A, 1 μM vitamin K3): 32% and 32.5 ± 0.9%
EC50 (UBIAD1 L67Q): 3.8 ± 0.8 nM
Vitamin K-dependent carboxylation Activity ± SD (UBIAD1 L67Q; L67Q, 1 μM vitamin K3): 40.7 ± 2%
support of VKD carboxylation of reporter protein [1]: fails to carboxylate the reporter protein
EC50 (wild-type UBIAD1): 3.7 ± 0.4 nM
Vitamin K-dependent carboxylation Activity ± SD (wild-type UBIAD1; WT, 1 μM vitamin K3, WT normalized to 100%): 100 ± 2.4%
increase of EC50 value of vitamin K3 vs wild-type (UBIAD1 G186R; G186R vs WT): 60 fold
Vitamin K-dependent carboxylation Activity ± SD (UBIAD1 G186R; G186R, 1 μM vitamin K3): 57.1 ± 1.1%
EC50 (UBIAD1 D240A): 64 ± 10.5 nM
Vitamin K-dependent carboxylation Activity ± SD (UBIAD1 D240A; D240A, 1 μM vitamin K3): 85.6 ± 1.4%
